Assay outcomes (PubChem BioAssay)
The entries come from a sample that favours hits as a whole.
Biofilm kill mix: mixtures killing C. albicans biofilm; C. albicans biofilm persisters + clotrimazole, fluorescence viability; primary screen in compound mixtures of four per well; inhibition, % at 7.6 µM; hit rate 0.02% among 120,000;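 active = inhibition above 30.3% in the primary screen of four-compound pools, then above 30% when the compound was retested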;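 also: compounds exposed to preformed 24 h biofilms for 48 h; 0% = untreated biofilm control and 100% = clotrimazole plus chlorhexidine kill blank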
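Test system: C. albicans biofilms. Buffer or medium: RPMI/MOPS medium, pH 7.0. Timing: 48 h compound exposure at 37 °C. Technique: Alamar Blue fluorescence. Evaluation: percent inhibition of biofilm viability.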
ROMK mod: modulators of human ROMK potassium channel; P48048; B-score at 10 µM; hit rate 2% among 130,000; Tet-inducible ROMK, thallium flux fluorescence; actives lie on both sides;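 active = signal ratio slope over the read window, or its plate-corrected B-score, at least 3 SD from the plate mean, either direction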;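 also: B-score of the F/F0 ratio slope over 7 to 12 s after thallium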
Target sequence (P48048 whole entry, looked up): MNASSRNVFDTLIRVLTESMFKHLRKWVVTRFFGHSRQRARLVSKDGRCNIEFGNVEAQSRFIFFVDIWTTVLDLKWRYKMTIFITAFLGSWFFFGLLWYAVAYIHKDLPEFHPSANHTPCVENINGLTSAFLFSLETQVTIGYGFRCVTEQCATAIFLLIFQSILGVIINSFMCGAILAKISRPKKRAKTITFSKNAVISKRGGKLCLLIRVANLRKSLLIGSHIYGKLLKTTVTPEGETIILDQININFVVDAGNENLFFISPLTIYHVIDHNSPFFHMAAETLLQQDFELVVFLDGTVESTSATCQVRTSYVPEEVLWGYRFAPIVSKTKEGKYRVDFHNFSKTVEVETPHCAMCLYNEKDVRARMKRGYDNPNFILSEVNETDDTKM
* marks the source's active call; other numbers are inactive results; nt = no result shown.

SMILES	Biofilm kill mix	ROMK mod
Cc1cc(/C=N/NC(N)=S)c(C)n1-c1ccc(Cl)c(Cl)c1	12.2	-0.45
N#CC1=C(N)Oc2n[nH]c(-c3cccs3)c2C1c1ccncc1 (configuration not stated)	13.3	-0.0231
Cc1cc(C)cc(N/C(N)=N/c2nc(C)cc(C)n2)c1	8.9	0.724
CCCN1C(=O)/C(=C/c2ccc(C)s2)NC1=S	13.7	5.52*
Cc1ccc2sc(N(CCCN(C)C)C(=O)c3ccc(Br)s3)nc2c1C	-14.4	-0.0996
Cc1ccc(S(=O)(=O)CCN2CCC(n3cccc3)CC2)cc1	4.4	nt
CC(=O)Nc1ccc(N2C(=O)CSC2c2ccccc2[N+](=O)[O-])cc1 (configuration not stated)	-11.2	nt
Cc1cc(C)c(C#N)c(N2CCN(Cc3ccc4c(c3)OCO4)CC2)n1	nt	-0.893
COc1cccc(C2=NOC(C(=O)NCc3ccccn3)C2)c1 (configuration not stated)	nt	0.812
COc1ccccc1C(=O)C1CCCN(C(=O)CN2CCCCC2=O)C1 (configuration not stated)	-3.0	1.25
COc1ccc(/C=C/C(=O)NC(=S)NNC(=O)Cc2cccs2)cc1	nt	-0.512
CCCN(C(=O)CCl)C1=CCCCC1	9.5	-2.02
O=C(O)Cc1sc(N/N=C\c2ccncc2)nc1-c1ccccc1	23.5	0.0451
COc1ccc(C(=O)NNC(=S)NC(=O)/C=C/c2cccs2)cc1	3.0	3.74*
Cc1ccc(-c2csc(=S)[nH]2)cc1	13.0	10.5*
CCSC1=N/C(=C/c2ccsc2)C(=O)N1c1ccccc1	7.3	0.158
S=c1[nH]c(-c2ccc(Cl)cc2)cs1	14.9	16.6*
CCOC(=O)c1ccc(N2C(=O)c3n[nH]c(C)c3C2c2ccc(OC)cc2OC)cc1 (configuration not stated)	13.1	-0.209
O=C(c1ccccc1)N(Cc1ccc2c(c1)OCO2)Cc1nc2ccccc2c(=O)[nH]1	nt	3.17*
COC(=O)C1=C(C)NC(C)=C(C(=O)OC)C1c1ccccc1[N+](=O)[O-]	6.3	-2.53*
Cc1cc(C)n(-c2ccc3cccc(NS(C)(=O)=O)c3n2)n1	nt	1.15
O=C1CCCc2c1[nH]c1ccc(Cl)cc21	9.6	nt
O=C(CCCSc1nc2ccccc2[nH]1)N1CCN(c2ccc([N+](=O)[O-])cc2)CC1	nt	-5.38*
Cc1nnc(SCc2nc3sc4c(c3c(=O)[nH]2)CCCC4)[nH]c1=O	12.9	0.414
O=C(NNS(=O)(=O)c1ccc(Cl)cc1)c1cccc(S(=O)(=O)N2CCOCC2)c1	22.2	nt
SMILES	Biofilm kill mix	ROMK mod
N#C/C(=C\c1ccc(-c2cccc([N+](=O)[O-])c2)o1)c1nnc(N2CCOCC2)n1-c1ccccc1	18.2	0.0253
CCOC(=O)c1ccccc1NC(=O)N[C@@H](C)C(=O)OC	nt	2.32*
CCc1ccc(/C=N/NC(=O)c2cc(C3CC3)nc3ccccc23)s1	nt	3.19*
COc1ccc(NC(=S)NC(=O)c2ccccc2Cl)cc1	4.5	5.35*
CCC(C)(C)c1ccc(OCCCC[n+]2ccccc2)c(C(C)(C)CC)c1	17.2	-3.69*
Cc1cccc(CN2CCN(C(=O)c3ccccc3F)CC2)c1	nt	6.17*
Cc1ccc(Nc2nc(N)nc(CN3CCN(Cc4ccc5c(c4)OCO5)CC3)n2)cc1C	32.7*	-0.342
O=C(c1ccccc1Cl)N(Cc1ccc(Br)cc1)N1C(=O)CCCC1=O	4.2	nt
COc1cc2c3c(c1)C(C)=CC(C)(C)N3C(=O)C2=O	16.1	2.22
Cc1ccc(C2(CCNC(C)c3cccs3)CCOC(C(C)C)C2)cc1 (configuration not stated)	41.1*	-0.083
Cc1ccc(C)c2[nH]c(=O)c(CN(Cc3cccs3)C(=S)NCc3ccco3)cc12	23.2	0.0847
O=C(NCc1nc(-c2ccc(C(F)(F)F)cc2)no1)Nc1cc(Cl)cc(Cl)c1	21.2	0.0987
COc1ccccc1-c1nnc(NC(=O)c2ccc(S(=O)(=O)N(C)Cc3ccccc3)cc2)o1	nt	-3.35*
Cc1cc(C)c2nc(N3CCC(C(=O)NCCCN4CC(C)CC(C)C4)CC3)sc2c1 (configuration not stated)	11.2	-2.54*
O=C1NC(NS(=O)(=O)c2ccc(Cl)cc2)(C(F)(F)F)C(=O)N1Cc1cccnc1 (configuration not stated)	-2.2	0.105
O=C(/C=C/c1cccs1)NC(=S)NNC(=O)c1ccccc1O	27.5	3.06*
CC(NC(=O)c1ccc(C23CC4CC(CC(C4)C2)C3)cc1)C(=O)O (configuration not stated)	6.9	nt
COC(=O)c1ccc2c(=O)n(CCCCCC(=O)NCCNC(C)=O)c(=O)[nH]c2c1	7.3	0.553
O=C(CNC(=O)c1ccc(Br)o1)OCC(=O)c1cccc([N+](=O)[O-])c1	10.4	0.714
Cc1cccc(N2C(=O)C(Oc3ccc(Cl)cc3Cl)C2C=O)c1C (configuration not stated)	10.7	-4.89*
O=C(c1cccc([N+](=O)[O-])c1)N1CCN(c2cccc(Cl)c2)CC1	15.0	-0.0518
Cc1ccc(Nc2ccc(NCc3ccccc3)nn2)cc1C	7.2	0.188
O=C(c1ccco1)N1N=C(c2cccs2)CC1c1ccco1 (configuration not stated)	7.8	-0.3
